In ChEMBL document CHEMBL1134337, “Behavioral approach to nondyskinetic dopamine antagonists: identification of seroquel” (J Med Chem, 2001):
One block for each molecule: values may come before it.

Tests used:
[1] = target: D(2) dopamine receptor (Rattus norvegicus) (UniProt P61169); test: Binding affinity at dopamine receptor D2 from rat by spiropiperidone displacement.
In short: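 D2 receptor binding was read as % displacement of spiropiperidone, with test compound at 1000 nM unless stated otherwise. IC50 values used at least five concentrations per compound in triplicate. Each value is the mean of two replicate experiments differing by 5% or less.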

Mus musculus [2] = test: Antagonism of apomorphine induced climbing was determined in female swiss -Webster mice after (ip) administration of 80 mg/kg; format: functional
In short: (§1)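 Female Swiss-Webster mice (about 20 g) were fasted about 24 h, then given test compound or vehicle ip or po (N = 20 per group). Vehicle was 0.5% w/w hydroxypropylmethylcellulose with 0.1% w/w Tween 80 in water. After 30 min, mice received apomorphine HCl 1.25 mg/kg sc. At 13 min, each mouse was watched for 1 min; score was mean of highest and lowest rung of 27. Groups were compared with vehicle by Student's t-test.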

Mus musculus [3] = test: Antagonism of apomorphine induced climbing was determined in female swiss -Webster mice after (ip) administration of 20 mg/kg; format: functional; in short: as §1
Mus musculus [4] = test: Antagonism of apomorphine induced climbing was determined in female swiss -Webster mice after (ip) administration of 40 mg/kg; format: functional; in short: as §1
D(2) dopamine receptor = D(2) dopamine receptor (Rattus norvegicus, UniProt P61169); test: Inhibition of spiropiperidone binding at dopamine receptor D2 of rat.
[5] = Number of animals showing dyskinesias was determined in haloperidol sensitized 2 cebus monkeys after (po) administration of 40 mg/kg; format: functional
In short: (§2)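 Adult female and male Cebus monkeys sensitized with oral haloperidol 1 mg/kg once per week until dyskinetic reactions occurred. Test drug given orally (2 mL/kg) in 0.5% w/w hydroxypropylmethylcellulose with 0.1% w/w Tween 80 in distilled water, at least 2 weeks between treatments. Two observers watched continuously for 6-7 h, recording reaction type and severity every 30 min. Score is monkeys with dyskinesias/monkeys tested.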

Mus musculus [6] = test: Antagonism of apomorphine induced swimming was determined in female swiss -Webster mice after (ip) administration of 20 mg/kg; format: functional
Mus musculus [7] = test: Antagonism of apomorphine induced climbing was determined in female swiss -Webster mice after (ip) administration of 5 mg/kg; format: functional; in short: as §1
Mus musculus [8] = test: Antagonism of apomorphine induced swimming was determined in female swiss -Webster mice after (ip) administration of 80 mg/kg; format: functional
Mus musculus [9] = test: Antagonism of apomorphine induced swimming was determined in female swiss -Webster mice after (ip) administration of 40 mg/kg; format: functional
Mus musculus [10] = test: Antagonism of apomorphine induced swimming was determined in female swiss -Webster mice after (ip) administration of 5 mg/kg; format: functional
Mus musculus [11] = test: Antagonism of apomorphine induced swimming was determined in female swiss -Webster mice after (ip) administration of 10 mg/kg; format: functional
Mus musculus [12] = test: Antagonism of apomorphine induced climbing was determined in female swiss -Webster mice after (ip) administration of 10 mg/kg; format: functional; in short: as §1
Mus musculus [13] = test: Antagonism of apomorphine induced climbing was determined in female swiss -Wbster mice after (ip) administration of 40 mg/kg; format: functional; in short: as §1
Mus musculus [14] = test: Antagonism of apomorphine induced swimming was determined in female swiss -Wbster mice after (ip) administration of 80 mg/kg; format: functional
Mus musculus [15] = test: Antagonism of apomorphine induced climbing was determined in female swiss -Wbster mice after (ip) administration of 80 mg/kg; format: functional; in short: as §1
Mus musculus [16] = test: Antagonism of apomorphine induced swimming was determined in female swiss -Wbster mice after (ip) administration of 40 mg/kg; format: functional
[17] = Number of animals showing dyskinesias was determined in haloperidol sensitized 2 cebus monkeys after (po) administration of 20 mg/kg; format: functional; in short: as §2
Mus musculus [18] = test: Antagonism of apomorphine induced climbing was determined in female swiss -Wbster mice after (ip) administration of 10 mg/kg; format: functional; in short: as §1
Mus musculus [19] = test: Antagonism of apomorphine induced climbing was determined in female swiss -Wbster mice after (ip) administration of 20 mg/kg; format: functional; in short: as §1
Mus musculus [20] = test: Antagonism of apomorphine induced swimming was determined in female swiss -Wbster mice after (po) administration of 20 mg/kg; format: functional
Mus musculus [21] = test: Antagonism of apomorphine induced climbing was determined in female swiss -Wbster mice after (po) administration of 20 mg/kg; format: functional; in short: as §1
Mus musculus [22] = test: Antagonism of apomorphine induced swimming was determined in female swiss -Wbster mice after (po) administration of 80 mg/kg; format: functional
Mus musculus [23] = test: Antagonism of apomorphine induced climbing was determined in female swiss -Wbster mice after (po) administration of 40 mg/kg; format: functional; in short: as §1
Mus musculus [24] = test: Antagonism of apomorphine induced swimming was determined in female swiss -Wbster mice after (po) administration of 40 mg/kg; format: functional
Mus musculus [25] = test: Antagonism of apomorphine induced climbing was determined in female swiss -Wbster mice after (po) administration of 80 mg/kg; format: functional; in short: as §1
Mus musculus [26] = test: Antagonism of apomorphine induced climbing was determined in female swiss -Webster mice after (ip) administration of 2.5 mg/kg; format: functional; in short: as §1
Mus musculus [27] = test: Antagonism of apomorphine induced climbing was determined in female swiss -Webster mice after (po) administration of 5 mg/kg; format: functional; in short: as §1
Mus musculus [28] = test: Antagonism of apomorphine induced climbing was determined in female swiss -Webster mice after (p.o.) +SKF525A administration of 5 mg/kg; format: functional; settings: route oral; in short: as §1
Mus musculus [29] = test: Antagonism of apomorphine induced climbing was determined in female swiss -Webster mice after (po) administration of 20 mg/kg; format: functional; in short: as §1
Mus musculus [30] = test: Antagonism of apomorphine induced climbing was determined in female swiss -Webster mice after (p.o.) +SKF525A administration of 20 mg/kg; format: functional; settings: route oral; in short: as §1
Mus musculus [31] = test: Antagonism of apomorphine induced climbing was determined in female swiss -Webster mice after (p.o.) +SKF525A administration of 10 mg/kg; format: functional; settings: route oral; in short: as §1
Mus musculus [32] = test: Antagonism of apomorphine induced climbing was determined in female swiss -Webster mice after (po) administration of 10 mg/kg; format: functional; in short: as §1

D(2) dopamine receptor, sequence (P61169 whole entry): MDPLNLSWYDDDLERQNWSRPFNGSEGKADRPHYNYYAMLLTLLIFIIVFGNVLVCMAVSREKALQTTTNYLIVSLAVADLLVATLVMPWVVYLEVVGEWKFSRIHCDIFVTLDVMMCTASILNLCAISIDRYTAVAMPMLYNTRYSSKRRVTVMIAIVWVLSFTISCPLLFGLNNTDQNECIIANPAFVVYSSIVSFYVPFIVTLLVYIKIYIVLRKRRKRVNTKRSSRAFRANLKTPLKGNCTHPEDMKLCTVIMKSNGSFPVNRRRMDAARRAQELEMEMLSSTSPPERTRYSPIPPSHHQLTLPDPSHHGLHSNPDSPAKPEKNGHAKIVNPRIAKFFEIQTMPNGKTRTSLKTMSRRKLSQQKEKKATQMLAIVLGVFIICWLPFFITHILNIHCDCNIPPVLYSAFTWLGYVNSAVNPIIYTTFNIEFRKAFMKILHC
D(2) dopamine receptor (Rattus norvegicus), sequence (P61169 whole entry): as above

Compound: c1ccc2c(c1)N=C(N1CCN(CC3CCCO3)CC1)c1ccccc1S2 (stereo unspecified)
Activity (Mus musculus [3]): 2
Activity (Mus musculus [4]): 7
IC50 (D(2) dopamine receptor): 417 nM
No of monkeys [5]: 2
Activity (Mus musculus [6]): 16
Activity (Mus musculus [7]): 21
Activity (Mus musculus [8]): 37
Activity (Mus musculus [9]): 26
Activity (Mus musculus [2]): 1
Activity (Mus musculus [10]): 1
Activity (Mus musculus [11]): 7
Activity (Mus musculus [12]): 9

Compound: OCCOCCN1CCN(C2=Nc3ccccc3Cc3sccc32)CC1
Activity (Mus musculus [4]): 21
Activity (Mus musculus [2]): 7

Compound: COCC(CO)N1CCN(C2=Nc3ccccc3Sc3ccccc32)CC1 (stereo unspecified)
IC50 (D(2) dopamine receptor): 1640 nM
Activity (Mus musculus [8]): 0
Activity (Mus musculus [2]): 21

Compound: CN1CCN(C2=Nc3ccccc3Cc3ccccc32)CC1 [PERLAPINE]
Activity (Mus musculus [3]): 0
Activity (Mus musculus [26]): 9
IC50 (D(2) dopamine receptor): 2700 nM
Activity (Mus musculus [27]): 20
Activity (Mus musculus [28]): 24
Activity (Mus musculus [7]): 9
Activity (Mus musculus [29]): 2
Activity (Mus musculus [30]): 16
Activity (Mus musculus [31]): 20
Activity (Mus musculus [12]): 7
Activity (Mus musculus [32]): 9

More lines, main results first:

% displacement of spiropiperidone [1]: 46%
Compound: CN1CCN(C2=Nc3cc(Cl)ccc3Sc3ccccc32)CC1 [ISOCLOTHIAPINE]
Activity (Mus musculus [2]): 18

% displacement of spiropiperidone [1]: 16%
Compound: OCCOCCN1CCN(C2=Nc3ccccc3Oc3ccccc32)CC1
Activity (Mus musculus [13]): 17
Activity (Mus musculus [14]): 8
Activity (Mus musculus [15]): 11
Activity (Mus musculus [16]): 1

IC50 (D(2) dopamine receptor): 1390 nM
Compound: OCCOCCOCCN1CCN(C2=Nc3ccccc3Sc3ccccc32)CC1
Activity (Mus musculus [3]): 20
Activity (Mus musculus [4]): 14
Activity (Mus musculus [6]): 2
Activity (Mus musculus [8]): <12
Activity (Mus musculus [9]): <3
Activity (Mus musculus [2]): <3

% displacement of spiropiperidone [1]: 60%
Compound: OCCOCCN1CCN(C2=Nc3cc(Cl)ccc3Cc3sccc32)CC1
No of monkeys [17]: 1
Activity (Mus musculus [13]): 2
Activity (Mus musculus [18]): 20
Activity (Mus musculus [19]): 1
Activity (Mus musculus [15]): 3

% displacement of spiropiperidone [1]: 25%
Compound: OCCOCCN1CCN(C2=Nc3ccc(O)cc3Cc3ccccc32)CC1
Activity (Mus musculus [20]): 1
Activity (Mus musculus [13]): 17
Activity (Mus musculus [21]): 24
Activity (Mus musculus [19]): 21
Activity (Mus musculus [22]): 3
Activity (Mus musculus [15]): 2
Activity (Mus musculus [23]): 17
Activity (Mus musculus [24]): 1
Activity (Mus musculus [25]): 10

% displacement of spiropiperidone [1]: 10%
Compound: COC[C@H](CN1CCN(C2=Nc3ccccc3Sc3ccccc32)CC1)OC
Activity (Mus musculus [4]): 19
Activity (Mus musculus [8]): 13
Activity (Mus musculus [9]): 3
Activity (Mus musculus [2]): 1

% displacement of spiropiperidone [1]: 40%
Compound: CN1CCN(C2=Nc3cc(Cl)ccc3Cc3ccccc32)CC1
Activity (Mus musculus [4]): 24
Activity (Mus musculus [2]): 25
